In ChEMBL document CHEMBL1145471, “Small molecule regulators of autophagy identified by an image-based high-throughput screen” (Proc Natl Acad Sci U S A, 2007):
Activity calls are given as the source filed them. The calls are words filed in the database; no cut-off is given here.

What was measured:
[1] = test system: H4; experiment: Decrease in FYVE-RFP+ vesicle intensity per cell in human H4 cells after 2 hrs relative to control; format: functional; design: concentration or dose not given beside the values
Outline: (§1)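 H4 cells stably expressing FYVE-RFP (H4-FYVE), grown in DMEM with 10% FBS, penicillin/streptomycin and 2 mM L-glutamine at 37°C, 5% CO2, seeded in 96-well plates and exposed to compound. Fixed in 4% paraformaldehyde, nuclei stained with 3 μg/ml DAPI, FYVE-RFP+ vesicles quantified by high-throughput fluorescence microscopy against DMSO control. Triplicate wells, mean ± SD.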

[2] = test system: H4; experiment: Increase in light chain 3-GFP+ autophagosome vesicle intensity per cell in human H4 cells at 7.4 uM after 24 hrs by high throughput fluorescence microscopy relative to control; format: functional
Outline: (§2)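 H4 cells stably expressing LC3-GFP, seeded in 96-well plates and exposed to compound for 24 h; fixed in 4% paraformaldehyde, nuclei stained with 3 μg/ml DAPI. Automated fluorescence microscopy scored number, size and intensity of LC3-GFP spots; values expressed relative to DMSO-treated wells, rapamycin positive control. Triplicate wells, mean ± SD; experiments repeated three times.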

[3] = test system: H4; experiment: Decrease in FYVE-RFP+ vesicle intensity per cell in human H4 cells after 8 hrs relative to control; format: functional; design: concentration or dose not given beside the values; outline: as §1
[4] = test system: H4; experiment: Increase in long-lived protein degradation in human H4 cells after 24 hrs relative to control; format: functional; design: concentration or dose not given beside the values
[5] = test system: H4; experiment: Decrease in FYVE-RFP+ vesicle intensity per cell in human H4 cells after 4 hrs relative to control; format: functional; design: concentration or dose not given beside the values; outline: as §1
[6] = test system: H4; experiment: Increase in light chain 3-GFP+ autophagosome vesicle number per cell in human H4 cells at 7.4 uM after 24 hrs by high throughput fluorescence microscopy relative to control; format: functional
Outline: (§3)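 H4 cells stably expressing LC3-GFP, kept in DMEM/10% FBS at 37°C, 5% CO2, were seeded in 96-well plates and exposed to compound for 24 h. Cells were then fixed in 4% paraformaldehyde and stained with 3 μg/ml DAPI. Automated fluorescence microscopy scored the number, size and intensity of LC3-GFP spots. Values are percent of DMSO wells, in triplicate, mean ± SD. Rapamycin served as positive control.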

[7] = test system: H4; experiment: Increase in light chain 3-GFP+ autophagosome vesicle area per cell in human H4 cells at 7.4 uM after 24 hrs by high throughput fluorescence microscopy relative to control; format: functional; outline: as §2
[8] = test system: H4; experiment: Increase in long-lived protein degradation in human H4 cells after 4 hrs relative to control; format: functional; design: concentration or dose not given beside the values
[9] = test system: H4; experiment: Increase in long-lived protein degradation in human H4 cells after 2 hrs relative to control; format: functional; design: concentration or dose not given beside the values
[10] = test system: H4; experiment: Increase in long-lived protein degradation in human H4 cells after 1 hr relative to control; format: functional; design: concentration or dose not given beside the values
[11] = test system: H4; experiment: Induction of light chain 3-GFP level in human H4 cells at 7.4 uM after 24 hrs by high throughput fluorescence microscopy relative to control; format: functional; outline: as §3
[12] = test system: H4; experiment: Increase in FYVE-RFP+ vesicle intensity per cell in human H4 cells after 8 hrs relative to control; format: functional; design: concentration or dose not given beside the values; outline: as §1
[13] = test system: H4; experiment: Increase in light chain 3-GFP+ autophagosome vesicle area per cell in human H4 cells at 8.3 uM after 24 hrs by high throughput fluorescence microscopy relative to control; format: functional
Outline: (§4)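 H4 cells stably expressing LC3-GFP, seeded in 96-well plates and exposed to compound for 24 h; screening concentrations were 3–12 μM, with rapamycin 0.22 μM and bafilomycin A1 0.40 μM. Cells fixed in 4% paraformaldehyde and stained with 3 μg/ml DAPI. Number, size and intensity of LC3-GFP spots measured by high-throughput fluorescence microscopy and expressed as percent of DMSO-treated wells. Rapamycin was the positive control. Triplicate wells, mean ± SD; experiments repeated three times.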

[14] = test system: H4; experiment: Reduction of poly(Q) level in human H4 cells expressing EGFP-Q79-HA after 24 hrs; format: functional, cell-based
Outline: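 H4 cells were transiently transfected with an EGFP-Q79-HA expression vector. The medium was replaced 6 h after transfection and compounds were added. Poly(Q) was detected with anti-HA antibody.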

[15] = test system: H4; experiment: Increase in FYVE-RFP+ vesicle intensity per cell in human H4 cells after 2 hrs relative to control; format: functional; design: concentration or dose not given beside the values; outline: as §1
[16] = test system: H4; experiment: Increase in light chain 3-GFP+ autophagosome vesicle number per cell in human H4 cells at 8.3 uM after 24 hrs by high throughput fluorescence microscopy relative to control; format: functional
Outline: (§5)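 H4 cells stably expressing LC3-GFP were grown in DMEM with 10% FBS and 2 mM L-glutamine at 37°C, 5% CO2. They were exposed to each compound for 24 h, with DMSO as negative and rapamycin as positive control. Cells were then fixed in 4% paraformaldehyde and stained with 3 μg/ml DAPI. High-throughput fluorescence imaging scored LC3-GFP spot number, size and intensity, expressed relative to DMSO. Mean ± SD of triplicates; experiments repeated three times.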

[17] = test system: H4; experiment: Increase in ratio of light chain 3 subunit 2 to light chain 3 subunit 1 in human H4 cells at 8.3 uM after 4 hrs by Western blot; format: functional, cell-based
Outline: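 H4 cells were treated with each compound for 4 h, then lysed. Lysates were immunoblotted with anti-LC3 antibody, with actin as loading control. LC3II and LC3I bands were compared as an LC3II/LC3I ratio.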

[18] = biological target: Serine/threonine-protein kinase mTOR (Homo sapiens, UniProt P42345); experiment: Effect on mTOR phosphorylation in human H4 cells at 8.3 uM after 4 hrs; format: cell-based
Outline: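 H4 cells exposed to compound for 4 h. Lysates analysed by Western blot with anti-phospho and anti-total mTOR antibodies, with actin as loading control. Rapamycin served as reference.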

[19] = test system: H4; experiment: Induction of light chain 3-GFP level in human H4 cells at 8.3 uM after 24 hrs by high throughput fluorescence microscopy relative to control; format: functional
Outline: (§6)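 H4 cells stably expressing LC3-GFP, grown in DMEM with 10% FBS, penicillin/streptomycin and 2 mM L-glutamine at 37°C, 5% CO2. Cells were seeded in 96-well plates and exposed to library compounds at 3–12 μM for 24 h, then fixed in 4% paraformaldehyde and stained with 3 μg/ml DAPI. LC3-GFP spot number, size and intensity were measured by high-throughput fluorescence microscopy and expressed relative to DMSO. Triplicates, mean ± SD.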

[20] = test system: H4; experiment: Increase in FYVE-RFP+ vesicle intensity per cell in human H4 cells after 4 hrs relative to control; format: functional; design: concentration or dose not given beside the values; outline: as §1
[21] = test system: H4; experiment: Increase in light chain 3-GFP+ autophagosome vesicle intensity per cell in human H4 cells at 8.3 uM after 24 hrs by high throughput fluorescence microscopy relative to control; format: functional; outline: as §5
[22] = test system: H4; experiment: Increase in light chain 3-GFP+ autophagosome vesicle number per cell in human H4 cells at 9.0 uM after 24 hrs by high throughput fluorescence microscopy relative to control; format: functional; outline: as §6
[23] = test system: H4; experiment: Induction of light chain 3-GFP level in human H4 cells at 9.0 uM after 24 hrs by high throughput fluorescence microscopy relative to control; format: functional; outline: as §6
[24] = test system: H4; experiment: Increase in light chain 3-GFP+ autophagosome vesicle area per cell in human H4 cells at 9.0 uM after 24 hrs by high throughput fluorescence microscopy relative to control; format: functional; outline: as §4
[25] = test system: H4; experiment: Increase in light chain 3-GFP+ autophagosome vesicle intensity per cell in human H4 cells at 9.0 uM after 24 hrs by high throughput fluorescence microscopy relative to control; format: functional; outline: as §5
[26] = test system: H4; experiment: Increase in light chain 3-GFP+ autophagosome vesicle intensity per cell in human H4 cells at 13.2 uM after 24 hrs by high throughput fluorescence microscopy relative to control; format: functional; outline: as §2
[27] = test system: H4; experiment: Increase in light chain 3-GFP+ autophagosome vesicle number per cell in human H4 cells at 13.2 uM after 24 hrs by high throughput fluorescence microscopy relative to control; format: functional; outline: as §2
[28] = test system: H4; experiment: Induction of light chain 3-GFP level in human H4 cells at 13.2 uM after 24 hrs by high throughput fluorescence microscopy relative to control; format: functional; outline: as §3
[29] = test system: H4; experiment: Increase in light chain 3-GFP+ autophagosome vesicle area per cell in human H4 cells at 13.2 uM after 24 hrs by high throughput fluorescence microscopy relative to control; format: functional; outline: as §2

Row | Compound | Activity [1] [%] | Activity [3] [%] | Activity [4] [%] | Activity [5] [%] | Activity [8] [%] | Activity [9] [%] | Activity [10] [%] | further results
1 | CC(=O)C1=C(O)[C@@H]2[C@H]3c4c[nH]c5cccc(c45)C[C@H]3C(C)(C)N2C1=O [CYCLOPIAZONIC ACID] | 41.44 | 33.06 | 96.32 | 30.54 | 96.45 | 97.66 | 103.58 | Activity [2]: 186.44%; Activity [6]: 162.66%; Activity [7]: 178.53%; Activity [11]: 112.62%
2 | CN1CCN(CCCN2c3ccccc3Sc3ccc(C(F)(F)F)cc32)CC1 [TRIFLUOPERAZINE] |  |  | 124.78 |  | 109 | 105.6 | 76.62 | Activity [12]: 94.28%; Activity [13]: 520.24%; Activity [14]: Dose-dependent effect; Activity [15]: 136.58%; Activity [16]: 364.24%; Activity [17]: Active; Activity [18]: inactive; Activity [19]: 105.72%; Activity [20]: 111.52%; Activity [21]: 1010.35%
3 | O=C(Nc1ccccc1)c1cc([N+](=O)[O-])ccc1Cl | 40.32 | 29.9 | 89.29 | 44.5 | 93.22 | 87.58 | 106.33 | Activity [22]: 128.11%; Activity [23]: 105.38%; Activity [24]: 137.98%; Activity [25]: 166.91%
4 | O[C@H]1[C@H](O)[C@@H](O)CN2CC[C@H](O)[C@H]12 [CASTANOSPERMINE] | 37.35 | 36.45 | 85.6 | 40.02 | 88.75 | 84.26 | 83.53 | Activity [26]: 171.2%; Activity [27]: 156.81%; Activity [28]: 157.35%; Activity [29]: 174.29%
